This note sets out measurements from ChEMBL document CHEMBL4613248, “Twelfth-Position Deuteration of Nevirapine Reduces 12-Hydroxy-Nevirapine Formation and Nevirapine-Induced Hepatocyte Death” (J Med Chem, 2020).

One series relates to Cytochrome P450. The experiment in a line: Drug metabolism in human liver microsomes assessed as Cytochrome P450-mediated formation of 12-OHNVP by measuring Kcat/Km ratio in presence of NADPH regenerating reagents by uHPLC-MS/MS analysis. The method, boiled down: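 Pooled human liver microsomes (2.5 mg/mL) in potassium phosphate; substrate (1–400 μM) prewarmed 5 min at 37 °C with NADPH-regenerating system, started with microsomes, 30 min at 37 °C. 12-OH product quantified by uHPLC-MS/MS Orbitrap against 12-OHNVP standard curve made in microsomes without NADPH. Kcat/Km taken as slope of linear rate vs substrate fit at nonsaturating 0–50 μM.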
In general terms: Liver microsomes are a subcellular fraction often used to study metabolism.

In series [1] the test system is Hepatocyte. The series can be described thus: Induction of change in Igfbp1 protein expression in C57BL/6J mouse primary hepatocytes at 400 uM incubated for 8 hrs by relative-quantitation label-free proteomics analysis relative to NVP. It is filed as cell-based. The method, boiled down: (§1)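 Fresh primary hepatocytes from male C57BL/6J mice aged 8–13 weeks, adhered overnight, then given fresh medium containing compound (400 μM), NVP (400 μM) or vehicle (0.2% DMSO) for 8 h. Lysate reduced (DTT) and alkylated (iodoacetamide), acetone-precipitated and digested with trypsin. Label-free Top10 nanoLC-MS with precursor ion area quantitation; unpaired t test P values, Cohen's d effect size.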

Series [2] deals with Hepatocyte. The series can be described thus: Induction of change in Rps27a protein expression in C57BL/6J mouse primary hepatocytes at 400 uM incubated for 8 hrs by relative-quantitation label-free proteomics analysis relative to NVP. It counts as cell-based. The method, boiled down: as §1
Series [3] has as its system Hepatocyte. The experiment in a line: Induction of change in Sirt5 protein expression in C57BL/6J mouse primary hepatocytes at 400 uM incubated for 8 hrs by relative-quantitation label-free proteomics analysis relative to NVP. It is filed as cell-based. The gist of the method: as §1
Series [4] deals with Hepatocyte. The experiment in a line: Induction of change in Rps27l protein expression in C57BL/6J mouse primary hepatocytes at 400 uM incubated for 8 hrs by relative-quantitation label-free proteomics analysis relative to NVP. It counts as cell-based. The gist of the method: as §1
In series [5] the test system is Hepatocyte. The series can be described thus: Induction of change in KARS protein expression in human primary hepatocytes at 10 uM incubated for 48 hrs by relative-quantitation label-free proteomics analysis relative to NVP. It is filed as cell-based. The method, boiled down:
(§2)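 Cryoplateable pooled human hepatocytes (10 mixed-sex donors per pool; three pools), adhered overnight, then given fresh medium containing compound (10 μM), NVP (10 μM) or vehicle (0.1% DMSO) for 48 h. Lysate reduced (DTT) and alkylated (iodoacetamide), acetone-precipitated and digested with trypsin. Label-free Top10 nanoLC-MS with precursor ion area quantitation; unpaired t test P values, Cohen's d effect size.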

Series [6] deals with Hepatocyte. The series can be described thus: Induction of change in EXOSC1 protein expression in human primary hepatocytes at 10 uM incubated for 48 hrs by relative-quantitation label-free proteomics analysis relative to NVP. It counts as cell-based. The method, boiled down: as §2

As for `[2H]C([2H])([2H])c1ccnc2c1NC(=O)c1cccnc1N2C1CC1`, in the series with Cytochrome P450, the Kcat/Km came to 0.153 M⁻¹ s⁻¹. Besides, the “fold change (FC)” value is on record as 4.7 with Hepatocyte [1]; 3.03 in the series with Hepatocyte [2]; 1.56 in the series on Hepatocyte [3]; -5.67 with Hepatocyte [4]; -1.42 in the series with Hepatocyte [5]; -2.73 in the series on Hepatocyte [6].
